Laboratory results from ChEMBL document CHEMBL1145439, “Fluorine-18-labeled benzamide analogues for imaging the sigma2 receptor status of solid tumors with positron emission tomography” (J Med Chem, 2007).
Values belong to the compound of their own block, whether it stands above or below them.

What was measured:
Muscle tissue [1] = test: Biodistribution in muscle of mouse EMT6 tumor bearing BALB/c mouse at 10 to 20 uCi after 120 mins; type: ADME, organism-based; conditions: in vivo, 2 h
In short: (§1)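 EMT-6 cells (5×10^5 in 100 µL PBS) implanted s.c. in scapular region of female Balb/c mice (~2 months, 17-22 g); studied 7-10 days later at ~0.2 cm3 tumor. 18F tracer 10-20 µCi in 100-150 µL saline via tail vein; ≥4 mice per time point; tissue removed at sacrifice, weighed, gamma-counted; %ID/g calculated.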

Liver [2] = test: Biodistribution in liver of mouse EMT6 tumor bearing BALB/c mouse at 10 to 20 uCi after 5 mins; type: ADME, organism-based; conditions: in vivo; in short: as §1
Brain [3] = test: Biodistribution in brain of EMT6 tumor bearing BALB/c mouse at 10 to 20 uCi after 60 mins; type: ADME, organism-based; conditions: in vivo, 1 h; in short: as §1
Adipose tissue [4] = test: Biodistribution in fat of mouse EMT6 tumor bearing BALB/c mouse at 10 to 20 uCi after 120 mins; type: ADME, organism-based; conditions: in vivo, 2 h; in short: as §1
Lung [5] = test: Biodistribution in lung of mouse EMT6 tumor bearing BALB/c mouse at 10 to 20 uCi after 30 mins; type: ADME, organism-based; conditions: in vivo, 0.5 h; in short: as §1
EMT6 [6] = test: Biodistribution in tumor of mouse EMT6 tumor bearing BALB/c mouse at 10 to 20 uCi after 60 mins; type: ADME, organism-based; conditions: emt6, 1 h; in short: as §1
Muscle tissue [7] = test: Biodistribution in muscle of mouse EMT6 tumor bearing BALB/c mouse at 10 to 20 uCi after 30 mins; type: ADME, organism-based; conditions: in vivo, 0.5 h; in short: as §1
Kidney [8] = test: Biodistribution in kidney of mouse EMT6 tumor bearing BALB/c mouse at 10 to 20 uCi after 30 mins; type: ADME, organism-based; conditions: in vivo, 0.5 h; in short: as §1
Bone [9] = test: Biodistribution in bone of mouse EMT6 tumor bearing BALB/c mouse at 10 to 20 uCi after 5 mins; type: ADME, organism-based, Bone element; conditions: in vivo; in short: as §1
Heart [10] = test: Biodistribution in heart of mouse EMT6 tumor bearing BALB/c mouse at 10 to 20 uCi after 30 mins; type: ADME, organism-based; conditions: in vivo, 0.5 h; in short: as §1
Lung [11] = test: Biodistribution in lung of mouse EMT6 tumor bearing BALB/c mouse at 10 to 20 uCi after 120 mins; type: ADME, organism-based; conditions: in vivo, 2 h; in short: as §1
Heart [12] = test: Biodistribution in heart of EMT6 tumor bearing BALB/c mouse at 10 to 20 uCi after 120 mins; type: ADME, organism-based; conditions: in vivo, 2 h; in short: as §1
Blood [13] = test: Biodistribution in blood of mouse EMT6 tumor bearing BALB/c mouse at 10 to 20 uCi after 30 mins; type: ADME, organism-based; conditions: in vivo, 0.5 h; in short: as §1
Adipose tissue [14] = test: Biodistribution in fat of mouse EMT6 tumor bearing BALB/c mouse at 10 to 20 uCi after 60 mins; type: ADME, organism-based; conditions: in vivo, 1 h; in short: as §1
Blood [15] = test: Biodistribution in blood of mouse EMT6 tumor bearing BALB/c mouse at 10 to 20 uCi after 60 mins; type: ADME, organism-based; conditions: in vivo, 1 h; in short: as §1
Adipose tissue [16] = test: Biodistribution in fat of mouse EMT6 tumor bearing BALB/c mouse at 10 to 20 uCi after 5 mins; type: ADME, organism-based; conditions: in vivo; in short: as §1
Lung [17] = test: Biodistribution in lung of mouse EMT6 tumor bearing BALB/c mouse at 10 to 20 uCi after 5 mins; type: ADME, organism-based; conditions: in vivo; in short: as §1
Brain [18] = test: Biodistribution in brain of EMT6 tumor bearing BALB/c mouse at 10 to 20 uCi after 5 mins; type: ADME, organism-based; conditions: in vivo; in short: as §1
Liver [19] = test: Biodistribution in liver of mouse EMT6 tumor bearing BALB/c mouse at 10 to 20 uCi after 30 mins; type: ADME, organism-based; conditions: in vivo, 0.5 h; in short: as §1
EMT6 [20] = test: Biodistribution in tumor of EMT6 tumor bearing BALB/c mouse 10 to 20 uCi after 30 mins; type: ADME, organism-based; conditions: emt6, 0.5 h; in short: as §1
Muscle tissue [21] = test: Biodistribution in muscle of mouse EMT6 tumor bearing BALB/c mouse at 10 to 20 uCi after 60 mins; type: ADME, organism-based; conditions: in vivo, 1 h; in short: as §1
Kidney [22] = test: Biodistribution in kidney of mouse EMT6 tumor bearing BALB/c mouse at 10 to 20 uCi after 60 mins; type: ADME, organism-based; conditions: in vivo, 1 h; in short: as §1
EMT6 [23] = test: Biodistribution in tumor of mouse EMT6 tumor bearing BALB/c mouse at 10 to 20 uCi after 5 mins; type: ADME, organism-based; conditions: emt6, 5 min; in short: as §1
Adipose tissue [24] = test: Biodistribution in fat of mouse EMT6 tumor bearing BALB/c mouse at 10 to 20 uCi after 30 mins; type: ADME, organism-based; conditions: in vivo, 0.5 h; in short: as §1
Liver [25] = test: Biodistribution in liver of mouse EMT6 tumor bearing BALB/c mouse at 10 to 20 uCi after 120 mins; type: ADME, organism-based; conditions: in vivo, 2 h; in short: as §1
Blood [26] = test: Biodistribution in blood of mouse EMT6 tumor bearing BALB/c mouse at 10 to 20 uCi after 5 mins; type: ADME, organism-based; conditions: in vivo; in short: as §1
Bone [27] = test: Biodistribution in bone of mouse EMT6 tumor bearing BALB/c mouse at 10 to 20 uCi after 60 mins; type: ADME, organism-based, Bone element; conditions: in vivo, 1 h; in short: as §1
EMT6 [28] = test: Biodistribution in tumor of mouse EMT6 tumor bearing BALB/c mouse at 10 to 20 uCi after 120 mins; type: ADME, organism-based; conditions: emt6, 2 h; in short: as §1
Lung [29] = test: Biodistribution in lung of mouse EMT6 tumor bearing BALB/c mouse at 10 to 20 uCi after 60 mins; type: ADME, organism-based; conditions: in vivo, 1 h; in short: as §1
Heart [30] = test: Biodistribution in heart of mouse EMT6 tumor bearing BALB/c mouse at 10 to 20 uCi after 60 mins; type: ADME, organism-based; conditions: in vivo, 1 h; in short: as §1
Blood [31] = test: Biodistribution in blood of mouse EMT6 tumor bearing BALB/c mouse at 10 to 20 uCi after 120 mins; type: ADME, organism-based; conditions: in vivo, 2 h; in short: as §1
Kidney [32] = test: Biodistribution in kidney of mouse EMT6 tumor bearing BALB/c mouse at 10 to 20 uCi after 120 mins; type: ADME, organism-based; conditions: in vivo, 2 h; in short: as §1
Heart [33] = test: Biodistribution in heart of mouse EMT6 tumor bearing BALB/c mouse at 10 to 20 uCi after 5 mins; type: ADME, organism-based; conditions: in vivo; in short: as §1
Liver [34] = test: Biodistribution in liver of mouse EMT6 tumor bearing BALB/c mouse at 10 to 20 uCi after 60 mins; type: ADME, organism-based; conditions: in vivo, 1 h; in short: as §1
Bone [35] = test: Biodistribution in bone of mouse EMT6 tumor bearing BALB/c mouse at 10 to 20 uCi after 30 mins; type: ADME, organism-based, Bone element; conditions: in vivo, 0.5 h; in short: as §1
Kidney [36] = test: Biodistribution in kidney of mouse EMT6 tumor bearing BALB/c mouse at 10 to 20 uCi after 5 mins; type: ADME, organism-based; conditions: in vivo; in short: as §1
Muscle tissue [37] = test: Biodistribution in muscle of EMT6 tumor bearing BALB/c mouse at 10 to 20 uCi after 5 mins; type: ADME, organism-based; conditions: in vivo; in short: as §1
Brain [38] = test: Biodistribution in brain of mouse EMT6 tumor bearing BALB/c mouse at 10 to 20 uCi after 120 mins; type: ADME, organism-based; conditions: in vivo, 2 h; in short: as §1
Bone [39] = test: Biodistribution in bone of mouse EMT6 tumor bearing BALB/c mouse at 10 to 20 uCi after 120 mins; type: ADME, organism-based, Bone element; conditions: in vivo, 2 h; in short: as §1
Brain [40] = test: Biodistribution in brain of EMT6 tumor bearing BALB/c mouse at 10 to 20 uCi after 30 mins; type: ADME, organism-based; conditions: in vivo, 0.5 h; in short: as §1
[41] = Displacement of [3H]DTG from sigma 2 receptor in rat liver membrane after 120 mins; type: cell membranes
In short: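 Rat liver membranes (~300 µg protein) incubated with ~5 nM [3H]DTG plus 1 µM (+)-pentazocine to mask σ1 sites, 120 min at room temperature; 10 µM haloperidol defines nonspecific binding; filtration and scintillation counting. One-site nonlinear regression IC50, converted to Ki by Cheng-Prusoff; mean ± SEM.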

[42] = Selectivity for rat liver sigma 2 receptor over guinea pig brain sigma 1 receptor

Ki [41]: 1.06 nM
SMILES: COc1cc2c(cc1OC)CN(CCCCNC(=O)c1cc(I)ccc1OCCF)CC2

Ki [41]: 0.26 nM
Ratio Ki [42]: 8190
SMILES: COc1cc2c(cc1OC)CN(CCCCNC(=O)c1cc(I)cc(OC)c1OCCF)CC2

More lines, now with the values behind:

SMILES: COc1cc2c(cc1OC)CN(CCCCNC(=O)c1cc(I)ccc1OCC[18F])CC2
Drug uptake (Muscle tissue [1]): 0.6 % ID/g
Drug uptake (Liver [2]): 37.26 % ID/g
Drug uptake (Brain [3]): 0.36 % ID/g
Drug uptake (Adipose tissue [4]): 0.44 % ID/g
Drug uptake (Lung [5]): 4.07 % ID/g
Drug uptake (EMT6 [6]): 2.72 % ID/g
Drug uptake (Muscle tissue [7]): 1.12 % ID/g
Drug uptake (Kidney [8]): 17.43 % ID/g
Drug uptake (Bone [9]): 2.59 % ID/g
Drug uptake (Heart [10]): 2.37 % ID/g
Drug uptake (Lung [11]): 1.36 % ID/g
Drug uptake (Heart [12]): 1 % ID/g
Drug uptake (Blood [13]): 4.3 % ID/g
Drug uptake (Adipose tissue [14]): 0.62 % ID/g
Drug uptake (Blood [15]): 3.39 % ID/g
Drug uptake (Adipose tissue [16]): 2.32 % ID/g
Drug uptake (Lung [17]): 9.71 % ID/g
Drug uptake (Brain [18]): 0.55 % ID/g
Drug uptake (Liver [19]): 17.35 % ID/g
Drug uptake (EMT6 [20]): 2.81 % ID/g
Drug uptake (Muscle tissue [21]): 0.83 % ID/g
Drug uptake (Kidney [22]): 9.36 % ID/g
Drug uptake (EMT6 [23]): 2.54 % ID/g
Drug uptake (Adipose tissue [24]): 1.04 % ID/g
Drug uptake (Liver [25]): 4.25 % ID/g
Drug uptake (Blood [26]): 4.6 % ID/g
Drug uptake (Bone [27]): 0.99 % ID/g
Drug uptake (EMT6 [28]): 1.92 % ID/g
Drug uptake (Lung [29]): 2.34 % ID/g
Drug uptake (Heart [30]): 1.61 % ID/g
Drug uptake (Blood [31]): 1.92 % ID/g
Drug uptake (Kidney [32]): 3.92 % ID/g
Drug uptake (Heart [33]): 3.22 % ID/g
Drug uptake (Liver [34]): 7.31 % ID/g
Drug uptake (Bone [35]): 1.31 % ID/g
Drug uptake (Kidney [36]): 36.07 % ID/g
Drug uptake (Muscle tissue [37]): 1.52 % ID/g
Drug uptake (Brain [38]): 0.37 % ID/g
Drug uptake (Bone [39]): 1.67 % ID/g
Drug uptake (Brain [40]): 0.44 % ID/g

SMILES: COc1cc2c(cc1OC)CN(CCNC(=O)c1cc(C)ccc1OCCF)CC2
Ki [41]: 102 nM
Ratio Ki [42]: 222

SMILES: COc1cc2c(cc1OC)CN(CCCCNC(=O)c1cc(C)ccc1OCCF)CC2
Ki [41]: 6.95 nM
Ratio Ki [42]: 48
